We go through 19 molecules from ChEMBL document CHEMBL1133587, “Synthesis, biological activity, and molecular modeling of ribose-modified deoxyadenosine bisphosphate analogues as P2Y(1) receptor ligands” (J Med Chem, 2000).

Molecules are shown by their SMILES. Activity calls are given as the source filed them. No cut-off for these calls is given here.

Holding throughout (format): functional
Assay [1] has as its target T1, P2Y purinoceptor 1 (Meleagris gallopavo, UniProt P49652). The assay is described as follows: (§1) In vitro stimulation of 2PY1 purinoceptor mediated phospholipase C (PLC) activity in Turkey Erythrocyte Ghosts. Summed up:
(§2)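 Turkey erythrocytes labelled 18-24 h at 37 °C with 2-[3H]myo-inositol in inositol-free DMEM. Ghosts prepared by hypotonic lysis (about 175 µg protein). Incubated 5 min at 30 °C in Hepes pH 7.0 buffer with 1 µM GTPγS and graded nucleotide. Total [3H]inositol phosphates measured by anion-exchange chromatography. EC50 from four-parameter logistic fit. Efficacy given relative to maximal 2-MeSADP. At least three experiments, duplicate or triplicate.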

Assay [2] deals with P2Y purinoceptor 1 (Meleagris gallopavo) (UniProt P49652). The assay is described as §1. The method, boiled down: as §2
P2Y purinoceptor 1 (Meleagris gallopavo), sequence (P49652 whole entry): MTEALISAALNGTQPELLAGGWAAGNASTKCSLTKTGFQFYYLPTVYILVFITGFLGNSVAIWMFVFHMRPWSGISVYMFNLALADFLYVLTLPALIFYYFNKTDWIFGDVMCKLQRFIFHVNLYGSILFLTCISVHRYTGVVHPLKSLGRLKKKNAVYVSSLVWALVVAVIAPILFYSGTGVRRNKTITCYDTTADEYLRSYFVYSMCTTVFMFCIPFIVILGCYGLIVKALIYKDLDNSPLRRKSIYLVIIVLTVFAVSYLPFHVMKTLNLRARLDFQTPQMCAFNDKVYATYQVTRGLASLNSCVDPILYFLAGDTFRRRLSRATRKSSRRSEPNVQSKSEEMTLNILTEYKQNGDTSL
Assay [3] deals with T1, P2Y purinoceptor 1. The assay is described as follows: (§3) Inhibition of 30 nM 2-MeSADP stimulation of 2PY1-mediated phospholipase C (PLC) activity in Turkey erythrocyte ghosts. The method, boiled down:
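[3H]inositol-labelled turkey erythrocyte ghosts incubated 5 min at 30 °C, pH 7.0, with 1 µM GTPγS. Graded analogue was combined with 30 nM 2-MeSADP. Total [3H]inositol phosphates separated by anion-exchange chromatography. Maximal inhibition is 100 minus residual stimulation at the highest concentration. At least three membrane preparations, duplicate or triplicate assays.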

The target of assay [4] is P2Y purinoceptor 1 (Meleagris gallopavo) (UniProt P49652). The assay is described as §3. The method, boiled down: (§4)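 [3H]inositol-labelled turkey erythrocyte ghosts incubated 5 min at 30 °C, pH 7.0, with 1 µM GTPγS. Graded analogue was combined with 30 nM 2-MeSADP. Total [3H]inositol phosphates separated by anion-exchange chromatography. IC50 is 50% inhibition of the 2-MeSADP response. Maximal inhibition is 100 minus residual stimulation at the highest concentration. At least three membrane preparations, duplicate or triplicate assays.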

The target of assay [5] is T1, P2Y purinoceptor 1. The assay is described as follows: Inhibition of 30 nM 2-MeSADP stimulation of 2PY1-mediated phospholipase C (PLC) activity in Turkey erythrocyte ghosts; small decrease. Summed up: as §4
In assay [6] the target is P2Y purinoceptor 1 (Meleagris gallopavo) (UniProt P49652). The assay is described as follows: Inhibition of 30 nM 2-MeSADP stimulation of 2PY1-mediated phospholipase C (PLC) activity in Turkey erythrocyte ghosts; NE=not effective. The method, boiled down:
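Turkey erythrocytes were labelled with 2-[3H]myo-inositol in inositol-free DMEM for 18-24 h at 37 °C, then lysed hypotonically to make ghosts. Ghosts (about 175 µg protein) were incubated 5 min at 30 °C in KCl/Hepes medium at pH 7.0 with 1 µM GTPγS, 30 nM 2-MeSADP and the test nucleotide. Total [3H]inositol phosphates were measured by anion exchange. IC50 came from logistic fits, with at least three experiments.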

T1 sequence (P49652 whole entry): as above

At P2Y purinoceptor 1 [1], `CNc1nc(N)nc2c1ncn2[C@@H]1C[C@H](COP(=O)(O)O)[C@H](OP(=O)(O)O)C1` yielded a concentration giving a half-maximal response (EC50) of 6510 nM. This molecule displayed a Max increase in assay [2] of 26%. This molecule came in with an IC50 on P2Y purinoceptor 1 [3] of 5420 nM. The Max inhibition in assay [4] amounted to 74%.
`Nc1ncnc2c1ncn2C1CN(CCP(=O)(O)O)CC(COP(=O)(O)O)O1` (stereo not given): the IC50 result against P2Y purinoceptor 1 [5] is “Partially active”. Besides, the Max inhibition in assay [4] came to 37%.
`CNc1nc(Cl)nc2c1ncn2C1COC(COP(=O)(O)O)C(OP(=O)(O)O)C1` (stereo not given) returned an IC50 against P2Y purinoceptor 1 [3] of 566 nM. The molecule also came in with a Max inhibition in assay [4] of 100%.
Molecule `CNc1ncnc2c1ncn2[C@@H]1C[C@H](COP(=O)(O)O)[C@H](OP(=O)(O)O)C1` returned a half-maximal inhibitory concentration (IC50) on P2Y purinoceptor 1 [3] of 148 nM. In assay [4], this molecule yielded a Max inhibition of 100%.
Turning to `Nc1ncnc2c1ncn2C12CC(OP(=O)(O)O)C(COP(=O)(O)O)C1C2` (stereo not given), the midpoint of the response on P2Y purinoceptor 1 [1], the EC50, lay at 18900 nM. In assay [2], the Max increase amounted to 50%. Further, 40000 nM corresponded to half-maximal inhibition on P2Y purinoceptor 1 [3] (IC50). The Max inhibition in assay [4] turned out to be 42%.
Consider `Nc1ncnc2c1ncn2C1CN(CCP(=O)(O)O)CC(COP(=O)(O)OP(=O)(O)OP(=O)(O)O)O1` (stereo not given), for which the half-maximal inhibitory concentration (IC50) entry against P2Y purinoceptor 1 [5] is given as “Partially active”.
Molecule `CNc1nc(SC)nc2c1ncn2[C@H]1C[C@H](OP(=O)(O)O)[C@@H](COP(=O)(O)O)O1` registered a Max increase in assay [2] of 6%. This molecule also displayed a Max inhibition in assay [4] of 94%.
With `Nc1ncnc2c1ncn2[C@@H]1CO[C@H](COP(=O)(O)O)[C@@H](OP(=O)(O)O)C1`, in assay [2], the Max increase was 100%. Moreover, the Max inhibition entry in assay [6] is “inactive”.
`CNc1ncnc2c1ncn2C1CC(OP(=O)(O)O)C2(COP(=O)(O)O)CC12` (stereo not given): the concentration for half-maximal inhibition (IC50) on P2Y purinoceptor 1 [3] worked out at 157 nM. The same molecule gave a Max inhibition in assay [4] of 100%.
The molecule `Nc1ncnc2c1ncn2C1CN(CCP(=O)(O)O)CC(COP(=O)(O)OP(=O)(O)O)O1` (stereo not given) came in with a Max increase in assay [2] of 11%. Further, in assay [6], the Max inhibition entry was “inactive”.
On P2Y purinoceptor 1 [1], `Nc1ncnc2c1ncn2C1CC(OP(=O)(O)O)C2(COP(=O)(O)O)CC12` (stereo not given) had an EC50 of 155 nM. Further, the Max increase in assay [2] was found to be 92%. In addition, the Max inhibition result in assay [6] was “inactive”.
`CNc1nc(Cl)nc2c1ncn2[C@H]1C[C@H](OP(=O)(O)O)[C@@H](COP(=O)(O)O)O1` displayed a Max inhibition in assay [4] of 95%.
Consider `CNc1nc(Cl)nc2c1ncn2[C@H]1C[C@@H](OP(=O)(O)O)[C@]2(COP(=O)(O)O)C[C@H]12`, for which the half-maximal inhibitory concentration (IC50) against P2Y purinoceptor 1 [3] worked out at 51.6 nM. Besides, in assay [4], the Max inhibition was determined as 100%.
Take `Nc1ncnc2c1ncn2[C@@H]1C[C@H](COP(=O)(O)O)[C@H](OP(=O)(O)O)C1`: a half-maximal response at P2Y purinoceptor 1 [1] (EC50) required 7210 nM. The molecule further gave a Max increase in assay [2] of 27%. At P2Y purinoceptor 1 [3], this molecule registered an IC50 of 2530 nM. In assay [4], this molecule displayed a Max inhibition of 73%.
`CNc1ncnc2c1ncn2C1COC(COP(=O)(O)O)C(OP(=O)(O)O)C1` (stereo not given) displayed a half-maximal inhibitory concentration (IC50) against P2Y purinoceptor 1 [3] of 1640 nM. Moreover, the Max inhibition in assay [4] stood at 100%.
In the case of `CNc1ncnc2c1ncn2C1COC(COP(=O)(O)OP(=O)(O)OP(=O)(O)O)C(O)C1` (stereo not given), the 50% effective concentration (EC50) at P2Y purinoceptor 1 [1] was 9350 nM. Also, the Max increase in assay [2] worked out at 18%. Besides, the midpoint of inhibition on P2Y purinoceptor 1 [3], the IC50, lay at 2370 nM. This molecule also registered a Max inhibition in assay [4] of 82%.
In turn, `CNc1nc(Cl)nc2c1ncn2[C@@H]1C[C@H](OP(=O)(O)O)C1COP(=O)(O)O` (stereo not given in full) returned an IC50 against P2Y purinoceptor 1 [3] of 805 nM. In assay [4], this molecule displayed a Max inhibition of 100%.
Take `C[C@H]1O[C@@H](n2cnc3c(N)ncnc32)[C@H](OP(=O)(O)O)[C@@H]1OP(=O)(O)O`: at P2Y purinoceptor 1 [5], the IC50 entry was “Partially active”. The same molecule came in with a Max inhibition in assay [4] of 47%.
In assay [2], `CNc1nc(N)nc2c1ncn2[C@H]1C[C@H](OP(=O)(O)O)[C@@H](COP(=O)(O)O)O1` displayed a Max increase of 4%. In assay [4], this molecule displayed a Max inhibition of 96%.
